Measured values as given in ChEMBL document CHEMBL1275435, “A naturally occurring proline-to-alanine amino acid change in Fks1p in Candida parapsilosis, Candida orthopsilosis, and Candida metapsilosis accounts for reduced echinocandin susceptibility” (Antimicrob Agents Chemother, 2008).
Values after ≈ are worked out from the molar mass of the structure shown. *1 amine or outer side, *2 acyl side, *3 side chain or, on linkers, in order; H or OH if unused. Where a SMILES comes first, the peptide text is derived from it. Bridges are numbered along the chain shown (N, C = ends). [ ]: non-standard residue; d: D form. The star is where a group is joined. pTerphenylCO(4''-OnC5H11) = CCCCCOc1ccc(-c2ccc(-c3ccc(C(=O)*)cc3)cc2)cc1; Orn(4R-OH,5R-OH) = O=C([C@H](C[C@@H](O)[C@@H](O)N[*:3])N[*:1])[*:2]; hTyr(3S-OH,4S-OH) = N[C@H](C(=O)O)[C@H](O)[C@@H](O)c1ccc(O)cc1; Pro(3S-OH,4S-Me) = C[C@H]1CN[C@H](C(=O)O)[C@H]1O; Hyp = O=C(O)[C@@H]1C[C@@H](O)CN1

How the values were obtained:
[1] = Inhibition of Candida parapsilosis ATCC 22019 glucan synthase by assessed as [3H]UDPG incorporation
How it was run: (§1)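 Cells were grown with vigorous shaking at 30°C to early stationary phase in YPD. Membrane GS was partially purified by product entrapment, using 10-fold more cells for low-activity strains. The polymerization assay was started by adding GS, with drug serially diluted from 0.01 to 10,000 ng/ml. Reactions ran 60 min at 25°C and were stopped on ice. IC50 came from sigmoidal variable-slope fits, as arithmetic means ± SD of three repetitions on three days.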

[2] = Inhibition of Candida glabrata T51916 glucan synthase assessed as [3H]UDPG incorporation; design: species or system Nakaseomyces glabratus; how it was run: as §1
[3] = system: Candida orthopsilosis; experiment: Antifungal activity against Candida orthopsilosis 981224 by CLSI method; format: functional; conditions: Lodderomyces orthopsilosis
[4] = Inhibition of Candida albicans ATCC 90028 glucan synthase assessed as [3H]UDPG incorporation; how it was run: as §1
[5] = system: Candida albicans; experiment: Antifungal activity against Candida albicans ATCC 36082 by CLSI method; format: functional
[6] = Inhibition of Candida albicans Sc5314 glucan synthase assessed as [3H]UDPG incorporation; how it was run: as §1
[7] = Inhibition of Saccharomyces cerevisiae BY4742 glucan synthase assessed as [3H]UDPG incorporation; how it was run: as §1
[8] = Inhibition of Candida metapsilosis am-2006-0113 glucan synthase assessed as [3H]UDPG incorporation; how it was run: as §1
[9] = Inhibition of Candida metapsilosis 960161 glucan synthase assessed as [3H]UDPG incorporation; how it was run: as §1
[10] = system: Nakaseomyces glabratus; experiment: Antifungal activity against Candida glabrata T51916 by CLSI method; format: functional
[11] = system: Candida metapsilosis; experiment: Antifungal activity against Candida metapsilosis 960161 by CLSI method; format: functional; conditions: Lodderomyces metapsilosis
[12] = Inhibition of Candida orthopsilosis H10 glucan synthase assessed as [3H]UDPG incorporation; how it was run: as §1
[13] = system: Candida albicans; experiment: Antifungal activity against Candida albicans Sc5314 by CLSI method; format: functional
[14] = system: Candida albicans; experiment: Antifungal activity against Candida albicans M122 by CLSI method; format: functional
[15] = Inhibition of Candida parapsilosis H4 glucan synthase assessed as [3H]UDPG incorporation; how it was run: as §1
[16] = Inhibition of Candida orthopsilosis 981224 glucan synthase assessed as [3H]UDPG incorporation; how it was run: as §1
[17] = system: Candida parapsilosis; experiment: Antifungal activity against Candida parapsilosis H4 by CLSI method; format: functional; conditions: Lodderomyces parapsilosis
[18] = Inhibition of Candida albicans ATCC 36082 glucan synthase assessed as [3H]UDPG incorporation; how it was run: as §1
[19] = Inhibition of Candida albicans M122 glucan synthase assessed as [3H]UDPG incorporation; how it was run: as §1
[20] = Inhibition of Candida parapsilosis H5 glucan synthase assessed as [3H]UDPG incorporation; how it was run: as §1
[21] = system: Nakaseomyces glabratus; experiment: Antifungal activity against Candida glabrata ATCC 90030 by CLSI method; format: functional
[22] = Inhibition of Candida glabrata ATCC 90030 glucan synthase assessed as [3H]UDPG incorporation; design: species or system Nakaseomyces glabratus; how it was run: as §1
[23] = system: Saccharomyces cerevisiae; experiment: Antifungal activity against FKS1 deficient Saccharomyces cerevisiae BY4742 by CLSI method; format: functional
[24] = system: Saccharomyces cerevisiae; experiment: Antifungal activity against Saccharomyces cerevisiae BY4742-FKS1P649A mutant by CLSI method; format: functional
How it was run: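 Broth microdilution following CLSI M27-A2, run in YPD broth (1% yeast extract, 2% Bacto peptone, 2% dextrose). MICs are geometric means of at least three repetitions on three separate days.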

[25] = system: Candida parapsilosis; experiment: Antifungal activity against Candida parapsilosis ATCC 22019 by CLSI method; format: functional; conditions: Lodderomyces parapsilosis
[26] = system: Candida metapsilosis; experiment: Antifungal activity against Candida metapsilosis am-2006-0113 by CLSI method; format: functional; conditions: Lodderomyces metapsilosis
[27] = Inhibition of Saccharomyces cerevisiae BY4742-FKS1P649A mutant glucan synthase assessed as [3H]UDPG incorporation; how it was run: as §1
[28] = system: Candida orthopsilosis; experiment: Antifungal activity against Candida orthopsilosis H10 by CLSI method; format: functional; conditions: Lodderomyces orthopsilosis
[29] = system: Saccharomyces cerevisiae; experiment: Antifungal activity against Saccharomyces cerevisiae BY4742 by CLSI method; format: functional
[30] = system: Candida parapsilosis; experiment: Antifungal activity against Candida parapsilosis H5 by CLSI method; format: functional; conditions: Lodderomyces parapsilosis
[31] = system: Candida albicans; experiment: Antifungal activity against Candida albicans ATCC 90028 by CLSI method; format: functional

SMILES: CCCCCOc1ccc(-c2ccc(-c3ccc(C(=O)N[C@H]4C[C@@H](O)[C@@H](O)NC(=O)[C@@H]5[C@@H](O)[C@@H](C)CN5C(=O)[C@H]([C@@H](C)O)NC(=O)[C@H]([C@H](O)[C@@H](O)c5ccc(O)cc5)NC(=O)[C@@H]5C[C@@H](O)CN5C(=O)[C@H]([C@@H](C)O)NC4=O)cc3)cc2)cc1 [ANIDULAFUNGIN] ({pTerphenylCO(4''-OnC5H11)}-[Orn(4R-OH,5R-OH)]T[Hyp][hTyr(3S-OH,4S-OH)]T[Pro(3S-OH,4S-Me)]; lactam 1-C)
- IC50 [1]: 0.44203 µg/mL (≈ 0.388 µM)
- Ki [1]: 0.6395 µg/mL (≈ 0.561 µM)
- IC50 [2]: 0.20686 µg/mL (≈ 0.181 µM)
- Ki [2]: 0.712 µg/mL (≈ 0.624 µM)
- MIC [3]: 1.26 µg/mL (≈ 1.11 µM)
- IC50 [4]: 0.00163 µg/mL (≈ 0.00143 µM)
- Ki [4]: 0.00143 µg/mL (≈ 0.00125 µM)
- MIC [5]: 0.02 µg/mL (≈ 0.0175 µM)
- IC50 [6]: 0.00089 µg/mL (≈ 0.000781 µM)
- Ki [6]: 0.00133 µg/mL (≈ 0.00117 µM)
- IC50 [7]: 0.10737 µg/mL (≈ 0.0942 µM)
- Ki [7]: 0.06895 µg/mL (≈ 0.0605 µM)
- IC50 [8]: 0.1264 µg/mL (≈ 0.111 µM)
- Ki [8]: 0.0414 µg/mL (≈ 0.0363 µM)
- IC50 [9]: 0.1333 µg/mL (≈ 0.117 µM)
- Ki [9]: 0.129 µg/mL (≈ 0.113 µM)
- MIC [10]: 1.59 µg/mL (≈ 1.39 µM)
- MIC [11]: 0.79 µg/mL (≈ 0.693 µM)
- IC50 [12]: 0.16317 µg/mL (≈ 0.143 µM)
- Ki [12]: 0.111 µg/mL (≈ 0.0973 µM)
- MIC [13]: 0.08 µg/mL (≈ 0.0702 µM)
- MIC [14]: 0.15 µg/mL (≈ 0.132 µM)
- IC50 [15]: 0.11012 µg/mL (≈ 0.0966 µM)
- Ki [15]: 0.3685 µg/mL (≈ 0.323 µM)
- IC50 [16]: 0.1419 µg/mL (≈ 0.124 µM)
- Ki [16]: 0.0465 µg/mL (≈ 0.0408 µM)
- MIC [17]: 2.24 µg/mL (≈ 1.96 µM)
- IC50 [18]: 0.00183 µg/mL (≈ 0.0016 µM)
- Ki [18]: 0.00063 µg/mL (≈ 0.000553 µM)
- IC50 [19]: 0.53013 µg/mL (≈ 0.465 µM)
- Ki [19]: 0.646 µg/mL (≈ 0.567 µM)
- IC50 [20]: 0.23707 µg/mL (≈ 0.208 µM)
- Ki [20]: 0.43167 µg/mL (≈ 0.379 µM)
- MIC [21]: 0.05 µg/mL (≈ 0.0438 µM)
- IC50 [22]: 0.00377 µg/mL (≈ 0.00331 µM)
- MIC [23]: 0.015 µg/mL (≈ 0.0132 µM)
- MIC [24]: 0.5 µg/mL (≈ 0.438 µM)
- MIC [25]: 1.1 µg/mL (≈ 0.965 µM)
- MIC [26]: 0.63 µg/mL (≈ 0.553 µM)
- IC50 [27]: 1.663 µg/mL (≈ 1.46 µM)
- Ki [27]: 2.374 µg/mL (≈ 2.08 µM)
- MIC [28]: 0.79 µg/mL (≈ 0.693 µM)
- MIC [29]: 0.03 µg/mL (≈ 0.0263 µM)
- MIC [30]: 1.59 µg/mL (≈ 1.39 µM)
- MIC [31]: 0.02 µg/mL (≈ 0.0175 µM)
